Source: PubChem
FLuc act counter: affects firefly luciferase, flagging false hits in luciferase stimulation screens; ATPlite luciferase biochemical, luminescence, 10 min; 0 = ATP-free wells, 1 = DMSO control; activation factor at 10 µM; P08659; 200,000 tested, under 10 active;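 active means luciferase activation factor, scaled between plate controls, of at least 2 with compound at 10 µM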
Target sequence (P08659 whole entry, looked up): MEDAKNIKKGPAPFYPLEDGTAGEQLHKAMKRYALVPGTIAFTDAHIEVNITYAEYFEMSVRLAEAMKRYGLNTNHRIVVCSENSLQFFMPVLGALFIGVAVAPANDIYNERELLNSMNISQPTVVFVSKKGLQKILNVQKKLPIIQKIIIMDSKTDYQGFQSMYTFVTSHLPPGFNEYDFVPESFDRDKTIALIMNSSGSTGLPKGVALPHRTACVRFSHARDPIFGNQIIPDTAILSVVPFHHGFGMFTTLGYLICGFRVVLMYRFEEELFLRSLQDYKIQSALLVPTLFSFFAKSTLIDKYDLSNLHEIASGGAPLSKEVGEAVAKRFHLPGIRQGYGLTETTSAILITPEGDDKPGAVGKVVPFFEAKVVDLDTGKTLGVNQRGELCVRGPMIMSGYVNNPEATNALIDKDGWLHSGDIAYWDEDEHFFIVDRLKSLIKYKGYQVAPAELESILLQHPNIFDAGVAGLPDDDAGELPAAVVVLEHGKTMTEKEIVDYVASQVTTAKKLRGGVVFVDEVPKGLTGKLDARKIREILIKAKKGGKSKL
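Assay system: Luciferase/luciferin detection reagent, cell-free biochemical luciferase assay / Also added: ATP substrate / Schedule: 10 min at ambient temperature / Measured by: luminescence measurement of luciferase light output / Benchmarks: low control with PBS replacing ATP, high control enzyme plus ATP without compound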
HSP90 refold inh: blocks HSP90-mediated luciferase refolding in reticulocyte lysate; Rabbit reticulocyte lysate, luciferase refolding luminescence, 3 h; inhibition, % at 5.6 µM; hit rate 0.91% among 290,000; AID 1789;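 active means inhibition above the screen-wide mean plus 3 SD, computed separately per campaign, cut at about 16% in these data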;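 further: inhibitors lower the luminescence because luciferase stays unfolded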
STAT3 blocker: STAT3 signaling inhibition; hit rate 0.89% among 190,000; AID 862; U3A cells, IL-6 STAT3-luciferase reporter, luminescence; host cell line lacks STAT1; inhibition, % at 5.5 µM;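 active means inhibition above the mean inhibition across all screened compounds plus 3 SD, cut at about 44% in these data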
TRAIL sens C8: sensitizes caspase-8 expressing cells to TRAIL. NB7+C8 cells + TRAIL, ATPlite viability luminescence. inhibition (viability loss, TRAIL sensitization), % at 10 µM. hit rate 1% among 360,000. AID 624354;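 active means compounds causing at least 50% loss of cell viability in the single-dose screen, relative to plate controls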
FLuc inhib CS: counter-screen for luciferase assay inhibitors: firefly luciferase inhibition; inhibition, % at 10 µM; AID 1006; ATPLite firefly luciferase biochemical luminescence, 10 min; P08659; hit rate 1.5% among 200,000;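 active means inhibition above about 50% when tested at 10 µM, limit read from the data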
PPC-1+TRAIL kill: PPC-1 cancer cell killing with TRAIL present. PPC-1 cells + TRAIL, ATPLite viability luminescence. cell killing (% activity), % at 4 µM or 5 µM. hit rate 0.41% among 220,000. AID 1443;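 active means cell killing above 50% in the first pass at 4 µM, then a duplicate retest at 5 µM averaging 50% or more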
A number is an active result; – = inactive; · = no result shown. This is a sample that favours compounds with a hit; in the whole collection about 2.2% have one here.

SMILES	FLuc act counter	HSP90 refold inh	STAT3 blocker	TRAIL sens C8	FLuc inhib CS	PPC-1+TRAIL kill
C/C(=N\Nc1cc(C)nc(-c2ccccc2O)n1)c1ccccc1	–	–	–	–	–	–
CCS(=O)(=O)c1ncc(Cl)c(C(=O)Nc2ccc(C)cc2)n1	·	–	·	84	·	·
CCOc1cc(/C=N/N=C(N)N)ccc1OCc1ccc(Cl)cc1	–	–	–	87	–	50
COc1ccc(N2CCN(C(=O)C(Cc3ccccc3)n3cccc3)CC2)cc1 (configuration not stated)	–	–	–	–	–	82.0
O=C(NC(=S)Nc1ccc2c(c1)OCCO2)c1ccccc1F	–	–	–	–	50	–
COc1cccc2c1C(CO)N1C(C#N)C3CC(C(=O)O)C(C1C2)N3C (configuration not stated)	·	–	·	59	·	–
CCc1ccc(OCc2ccc(C(=O)NCc3ccccn3)o2)cc1	–	17	–	–	–	–
Oc1ccc(-c2cn3ccccc3n2)cc1O	·	–	·	–	·	·
CC(C)NC(=O)C1(C)CCN1C(=O)C1(c2ccccc2)CCCC1 (configuration not stated)	·	·	·	–	·	·
COn1c(SCc2ccc(Cl)cc2)nc2ccccc2c1=O	–	–	–	60	–	–
Cc1cc(N)n(-c2cc(C)c3ccccc3n2)n1	–	–	–	60	84	–
CC1=C(C(=O)Nc2ccc(Cl)cc2)C2(CCCCC2)C(C(N)=O)C(=S)N1 (configuration not stated)	–	–	–	·	–	–
Cc1ccc(S(=O)(=O)c2ccc([N+](=O)[O-])o2)cc1	·	·	·	92	·	·
COc1ncccc1-c1nnn(-c2ccc(C)cc2)n1	–	–	·	–	66.0	–
CN(C)c1ccc(C(=S)N2CCN(S(=O)(=O)c3ccccc3)CC2)cc1	·	–	·	–	·	·
Cc1cc(C(=O)Cn2cc(C(F)(F)F)ccc2=O)c(C)n1-c1ccccc1	–	–	–	–	–	–
CCOC(=O)c1sc(-c2ccc(F)cc2)cc1N	–	–	–	–	–	–
CCN(CC)S(=O)(=O)c1ccc(-c2cn3ccccc3n2)cc1	·	·	·	–	·	·
O=C(CCNC(=O)N1CC(=O)Nc2ccccc21)Nc1cccc(Cl)c1	·	–	·	–	·	·
Cc1cc(NC(=O)/C=C/c2ccc(F)cc2)n(-c2nc3ccccc3[nH]2)n1	–	–	–	–	–	–
c1ccc(CSc2ccc(-c3cccs3)nn2)cc1	–	–	–	54.0	65.8	–
CCC(=O)c1ccc(N2CCN(C(=O)c3ccccc3)CC2)c(F)c1	–	–	–	–	–	–
COc1ccc(CCNC(=O)CSc2nc3c(sc(=S)n3-c3ccccc3)c(=O)[nH]2)cc1OC	·	·	·	–	·	·
O=C(O)c1ccccc1C(=O)Nc1cccc([N+](=O)[O-])c1	·	–	·	–	·	–
O=C(/C(C=Nc1ccc(Br)cc1)=C(/O)c1ccco1)C(F)(F)F	–	–	–	–	66	60
SMILES	FLuc act counter	HSP90 refold inh	STAT3 blocker	TRAIL sens C8	FLuc inhib CS	PPC-1+TRAIL kill
CCc1nn(CCCC(=O)NC2CCCCC2C)c(=O)c2cc3occc3n12 (configuration not stated)	·	·	·	–	·	·
C=CCNC(=S)N/N=C/c1ccc(C)cc1C	–	–	–	–	62.9	–
CCOC(=O)/C(=C/c1ccc(OC(F)F)cc1)C1=Nn2c(nnc2-c2ccc(Cl)cc2)SC1	·	·	·	90	·	·
CCNC(=S)NNC(=O)c1cc(-c2cccnc2)nc2ccccc12	–	–	–	–	–	–
COC1=CC(=O)c2c(ccc3ncnc(N)c23)C1=O	·	·	·	92	·	·
O=C(Nc1ccc(-c2ccc3nncn3n2)cc1)C1CCCC1	–	–	–	–	52	–
Cc1cc(=O)[nH]c(SCC(=O)N2CCCC(C)C2)n1 (configuration not stated)	·	–	·	–	·	·
Cc1cc(/C=C(\C#N)C(=O)Nc2ccccc2)c(C)n1-c1cccnc1	–	–	–	–	50.7	–
Cc1ccc2cc3cc(C(=O)N4CC(C)CC(C)C4)oc3nc2c1 (configuration not stated)	–	–	–	–	–	–
CCOC(=O)Cc1csc(NC(=O)/C=C\c2ccccc2)n1	–	–	–	–	59.4	–
O=C(COC(=O)CCN=C1NS(=O)(=O)c2ccccc21)NNC(=O)c1ccccc1	·	·	·	–	·	·
COc1ccc(-c2nc3ccccn3c2C=O)cc1	–	–	–	–	61	–
COc1ccc(C(=O)/C(=C/c2cccs2)c2nc3ccccc3o2)cc1	–	17	–	–	–	–
CN1OC[C@@H]2CN(Cc3ccccc3)[C@H](c3cccc(-c4ccc(C#N)cc4)c3)C[C@@H]21	·	·	·	–	·	·
CSc1cc(-c2ccc(Cl)cc2)n(Cc2ccccc2)c(=O)c1C#N	–	–	–	75	–	–
O=C1c2cccnc2-c2ncccc21	–	–	–	–	–	–
CCOc1ccc(-c2c(C#N)c(N)nc3c2c(=O)n(C)c(=O)n3C)cc1OC	–	–	–	86	–	–
O=C(CSc1ncnc2ccccc12)c1ccco1	–	–	–	–	81.2	–
CC(C)CN1CCNC(=O)C1CC(=O)NCCCN1CCCc2ccccc21 (configuration not stated)	–	–	–	–	–	–
CC(=O)OC[C@@H]1CN(Cc2ccccc2)C[C@H](n2cnc3c(NC4CC4)ncnc32)O1	·	·	·	–	·	·
CC(=O)NC(c1ccccc1)c1nc(-c2ccccc2)cs1 (configuration not stated)	·	·	·	–	·	·
Cc1ccc(CNC(=O)C2CCC(=O)N2C2CCCCC2)cc1 (configuration not stated)	–	–	–	–	–	–
O=C(Nc1cccc(NC(=O)c2ccco2)c1)c1ccc2c(c1)OCCO2	–	–	–	–	–	–
CC(C)CCNC(=O)c1ccc(NC(=O)C2=CSCCO2)cc1	·	–	·	–	·	·
COC(=O)c1ccccc1NC(=O)c1nc(S(=O)(=O)Cc2ccccc2)ncc1Cl	·	–	·	95	·	·
SMILES	FLuc act counter	HSP90 refold inh	STAT3 blocker	TRAIL sens C8	FLuc inhib CS	PPC-1+TRAIL kill
Nn1c(=O)c2ccccc2n2c(SCc3ccc(C(F)(F)F)cc3)nnc12	–	–	–	–	–	–
Cc1cccc2sc(NNC(=O)c3ccc(S(=O)(=O)N4CCCC(C)C4)cc3)nc12 (configuration not stated)	–	–	–	66.9	–	–
Cc1ccc(Nc2nc(N)c3ccccc3n2)cc1Cl	·	–	·	69	·	·
COc1ccc(/C=C2\Oc3ccccc3C2=O)cc1	·	·	·	72	·	·
Cc1ccc(S(=O)(=O)N2C[C@H]3[C@H]4C(=O)N(c5ccccc5)C(=O)[C@H]4C[C@H](OC(=O)NCc4ccccc4)[C@@]3(O)C2)cc1	·	·	·	–	·	·
Cc1ccn2cc(-c3cccc(NC(=O)c4ccccc4)c3)nc2c1	–	–	–	–	–	–
COc1ccc(CCNC(=O)c2ccc3c(c2)OCCO3)cc1	–	–	–	–	–	–
COc1ccccc1-n1cnnc1SCC(=O)c1c[nH]c2ccccc12	–	–	–	–	–	–
COc1ccc(Cc2nnc3sc(SCC(=O)Nc4ccccc4)nn3c2=O)cc1OC	·	·	·	–	·	·
COc1ccc(/C=N/Nc2nnc(-c3ncc[nH]3)c3ccccc23)cc1	–	–	–	–	71.8	–
COCCNC(=S)N1CCC2CC1c1cc(-c3ccc4c(c3)OCO4)ccc12 (configuration not stated)	·	·	·	–	·	·
COc1ccc(C(C(=O)NC(C)(C)C)N(C(=O)CCC(=O)Nc2cc(C)on2)c2cccc(C)c2C)cc1 (configuration not stated)	·	–	·	–	·	·
